Assay outcomes as filed in PubChem.
Shown are actives, neighbours in structure and some others; about 12% of the full set was active somewhere.
ABCB1 inh = ABCB1 efflux pump inhibitors, primary screen, cell-based, multiplex, flow cytometry, ABCG2 counter-screen. ATP-dependent translocase ABCB1 (Homo sapiens), P08183. CCRF-Adr cells, JC-1 efflux. inhibition, % at 6.6 µM. actives 0.067% (n = 190,000); in the data active means inhibition above about 40%;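 further: higher value means more JC-1 retained so stronger ABCB1 efflux block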
Target sequence (P08183 whole entry, looked up): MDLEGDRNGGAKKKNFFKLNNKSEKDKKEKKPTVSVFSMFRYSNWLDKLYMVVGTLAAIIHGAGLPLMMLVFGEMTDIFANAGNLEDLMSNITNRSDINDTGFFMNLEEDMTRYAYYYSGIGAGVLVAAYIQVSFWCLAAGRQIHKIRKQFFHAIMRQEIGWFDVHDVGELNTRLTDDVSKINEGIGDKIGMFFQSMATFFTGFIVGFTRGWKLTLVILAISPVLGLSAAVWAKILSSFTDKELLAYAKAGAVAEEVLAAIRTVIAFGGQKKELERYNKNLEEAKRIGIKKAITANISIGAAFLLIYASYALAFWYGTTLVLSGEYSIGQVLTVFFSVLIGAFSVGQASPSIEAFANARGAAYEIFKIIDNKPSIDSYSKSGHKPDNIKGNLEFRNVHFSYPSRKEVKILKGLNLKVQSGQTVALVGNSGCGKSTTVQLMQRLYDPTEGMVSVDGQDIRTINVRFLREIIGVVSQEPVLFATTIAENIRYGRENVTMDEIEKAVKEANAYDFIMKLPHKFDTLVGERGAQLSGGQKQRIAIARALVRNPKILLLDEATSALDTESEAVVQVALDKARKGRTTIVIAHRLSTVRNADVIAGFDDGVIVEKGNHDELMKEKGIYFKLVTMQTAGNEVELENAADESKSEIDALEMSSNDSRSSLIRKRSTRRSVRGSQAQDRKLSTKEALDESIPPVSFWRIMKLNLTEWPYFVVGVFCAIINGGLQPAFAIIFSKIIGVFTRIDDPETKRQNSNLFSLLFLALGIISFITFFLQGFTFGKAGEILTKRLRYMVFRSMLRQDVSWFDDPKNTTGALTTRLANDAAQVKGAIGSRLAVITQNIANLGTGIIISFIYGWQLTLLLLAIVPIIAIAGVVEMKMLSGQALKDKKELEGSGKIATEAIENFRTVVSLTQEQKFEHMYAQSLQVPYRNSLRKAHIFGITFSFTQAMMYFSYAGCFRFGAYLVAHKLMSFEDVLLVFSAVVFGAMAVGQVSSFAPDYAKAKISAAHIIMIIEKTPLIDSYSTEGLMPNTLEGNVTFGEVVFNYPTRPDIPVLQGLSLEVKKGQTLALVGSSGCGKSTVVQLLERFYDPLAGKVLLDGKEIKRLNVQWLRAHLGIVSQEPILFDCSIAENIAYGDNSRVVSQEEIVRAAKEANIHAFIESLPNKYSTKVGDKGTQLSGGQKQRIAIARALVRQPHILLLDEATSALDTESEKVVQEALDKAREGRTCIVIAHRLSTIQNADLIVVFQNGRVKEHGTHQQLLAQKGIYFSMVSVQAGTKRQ
RAM network inh = inhibitors of the yeast RAM network, primary screen, dse1pr::URA3 reporter, 5-FOA selection; S. cerevisiae dse1pr::URA3 reporter, 5-FOA growth OD615, 2 d; analog-sensitive cbk1-as2 kinase mutant strain; inhibition, % at 50 µM; actives 1.8% (n = 190,000);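 active means inhibition above a set limit, 3 SD over mean compound inhibition, cut at about 8.4% in these data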;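 further: inhibition rescues growth on 5-FOA so higher OD means more RAM inhibition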
L major viab = Leishmania major promastigote growth inhibition, primary screen; Leishmania major promastigotes, resazurin fluorescence viability; inhibition, % at 10 µM; actives 9% (n = 200,000); in the data active means inhibition above about 50%;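 further: promastigotes grown with compound for 44 hours at 28 °C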
ABCG2 inh = ABCG2 efflux pump inhibitors, primary screen, multiplex with ABCB1, IgMXP3 cells, flow cytometry | JC-1 efflux | AID 1325, 2008 | actives 0.1% (n = 190,000) | Broad substrate specificity ATP-binding cassette transporter ABCG2 (Homo sapiens), Q9UNQ0 | inhibition, % at 6.6 µM;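 active means inhibition above 80%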
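Read-out basis: Efflux inhibition in percent versus controls | Test system: ABCG2 IgMXP3 and barcoded ABCB1 CCRF-Adr cell mix | Quantity: 3 million cells/mL in well | Schedule: 10 min at 25 °C | Control set: Nicardipine as high control, DMSO as low control | Reagent: JC-1 as fluorescent efflux pump substrate | Signal: Flow cytometry of retained JC-1 fluorescence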
WT yeast gro inh = growth inhibition of WT strain, primary screen, mitochondrial fusion inhibitor project, WT and mutant strains, chemical genetic. inhibition, % at 10 µM. actives 2.1% (n = 190,000). mitochondrial fusion phenotypic screen; in the data active means inhibition above about 58%; tested in S. cerevisiae
Large screens that a line does not name were inactive.

COc1ccccc1CNC(=O)c1ccccc1OCc1ccc(F)cc1	WT yeast gro inh 67
Cc1cccc(Cn2c(C(=O)OC(C)C)cc3c2ccn3C)c1	RAM network inh 11
O=C(NC(=S)N1CCOCC1)c1ccc([N+](=O)[O-])cc1	none
CC(C(=O)Nc1ccccc1Sc1ccccc1)N(c1ccccc1)S(C)(=O)=O (configuration not stated)	RAM network inh 8.4, L major viab 99
O=C(CSc1nc2[nH]ncc2c(=O)n1-c1ccc(Cl)c(Cl)c1)NCc1ccccc1Cl	L major viab 77.5
COc1cc(/C=C2\SC(=S)N(Nc3ncc(C(F)(F)F)cc3Cl)C2=O)ccc1O	WT yeast gro inh 83
O=C(Nc1nc2ccc(F)cc2s1)c1ccccn1	L major viab 100, WT yeast gro inh 79
COc1ccc(C(C(=O)NC(C)(C)C)N(Cc2ccccc2)C(=O)CCC(=O)Nc2cc(C)on2)cc1 (configuration not stated)	L major viab 95.3
CN(C)S(=O)(=O)Oc1ccsc1C(=O)Nc1ccc(Cl)c(Cl)c1	none
COc1cc(OC)cc(C(=O)Nc2nc3ccccc3[nH]2)c1	L major viab 64
COc1ccc2c(c1)-c1nc(NC(=O)c3cccs3)sc1CC2	WT yeast gro inh 72.5
CCOC(=O)c1c(-c2ccc(C)o2)csc1NC(=O)CN1CCOCC1	L major viab 88.6
O=C(N/N=C/c1ccncc1)c1cc([N+](=O)[O-])cc([N+](=O)[O-])c1	L major viab 96
Cc1cccc(NC(=O)c2oc3ccc(S(=O)(=O)N4CCOCC4)cc3c2C)c1C	none
Cc1ccccc1-c1nc(CN(Cc2c(C)nn(C)c2C)C2CC2)c(C)o1	none
CC(=O)Nc1ccc(NC(=O)c2cccc3c2-c2ccccc2C3=O)cc1	L major viab 78.2
Cc1ccccc1CC1(CO)CCCN(C(=O)CCCN2CCCCC2=O)C1 (configuration not stated)	none
COc1ccc(N/C=C/C(=O)c2sc(-c3ccccc3)nc2C)cc1	RAM network inh 9.5
COc1ccc(OC)c(S(=O)(=O)NCc2cn3c(C)csc3n2)c1	none
COc1ccc(/C=C/C(=O)c2cc(F)ccc2OC(=O)c2ccccc2OC)cc1OC	none
COc1ccc(-c2noc(-c3ccc4c(c3)OCO4)n2)cc1	none
CCn1c(/N=C/c2ccccc2NS(=O)(=O)c2ccc(C)cc2)nc2ccccc21	L major viab 85
O=C(Nc1nnc(-c2cccs2)o1)c1cccc(F)c1	L major viab 94 (no result: ABCB1 inh, RAM network inh, ABCG2 inh)
COc1ccc(N2CC(NC(=O)NCCC(C)C)CC2=O)cc1 (configuration not stated)	none
Cc1cccc(NC(=S)N(C)Cc2cn(C)c3ccccc23)c1	L major viab 69, WT yeast gro inh 72
CN(C(=O)/C=C/c1ccc([N+](=O)[O-])s1)c1ccccc1	L major viab 97.8
CCOc1cc(CNCc2ccncc2)cc(Br)c1OCc1ccccc1F	L major viab 92
CC(C)N1CCC(N2CCN(Cc3cc4c(cc3Cl)OCO4)CC2CCO)CC1 (configuration not stated)	none
Cn1c(SCc2cc(=O)[nH]c3ccccc23)nnc1-c1ccc(Br)cc1	none (no result: WT yeast gro inh)
CCCCn1cnc2c1c(=O)n(CC(=O)c1cc(C)n(C)c1C)c(=O)n2CC(C)C	L major viab 96
CCOc1ccc(CCNC(=O)COC(=O)c2ccccc2O)cc1OCC	L major viab 82
N#C/C(=N\Nc1cccc([N+](=O)[O-])c1)C(=O)c1ccc(Br)cc1	WT yeast gro inh 67
Cc1ccccc1OC1C(=O)N(Cc2ccc3c(c2)OCO3)C1c1sccc1C (configuration not stated)	RAM network inh 10
CCc1cccc(CC)c1NC(=O)CN1CC(C)SC1=NC1CCCCC1 (configuration not stated)	none
COc1cccc(CN2CCC(C(=O)N3CCC(C)CC3)CC2)c1	none
COc1cc2c(cc1OC)C1=C(C#N)CN(C3CCCCC3)CN1CC2	none
CN(c1ccccc1)S(=O)(=O)c1cccc(NC(=O)CC(C)(C)C)c1	L major viab 96.5
CC(C)CCn1c(Sc2nc3ccccc3o2)nc2c1c(=O)[nH]c(=O)n2C	L major viab 95
CCN(CC)S(=O)(=O)c1cc(NC(=O)CCNC(=O)c2ccccc2Cl)ccc1C	none
Cc1c(N=C2SCC(=O)N2/N=C/c2ccccc2Cl)c(=O)n(-c2ccccc2)n1C	none
Cc1cccc(NC(=O)CCC(=O)N/N=C/c2ccco2)c1	none
O=C(O)c1c(-c2ccc(Cl)cc2)cn2ccccc12	none
Cc1ccc(NS(=O)(=O)c2ccc(C(=O)N3CCN(c4ncccn4)CC3)cc2)cc1	none
CC1(C)Cc2c(cnn2-c2ccccc2)C(=O)/C1=N\NC(=O)c1ccncc1	none (no result: ABCB1 inh, RAM network inh, ABCG2 inh, WT yeast gro inh)
CC(C)N(CCc1ccncc1)C(=S)Nc1cccc(Cl)c1	none
COc1cccc(CN(C)CC(=O)Nc2cccc(S(N)(=O)=O)c2)c1OC	L major viab 87.9
COC(=O)c1cc(-c2cccs2)[nH]n1	none
O=C(C1=C[C@@H](c2ccccc2)C[C@@H](OCc2ccc(CO)cc2)O1)N1CCN(Cc2ccc3c(c2)OCO3)CC1	none
CCOC(=O)c1sc(Nc2ccccc2)nc1C	none
COc1ccc(-c2noc(CCC(=O)NCCc3cccc(C)c3)n2)cc1	none
CCCC(=O)Nc1ccc(C(=O)N/N=C/c2ccc([N+](=O)[O-])o2)cc1	L major viab 99
CCOC(=O)CSc1ccc(C(=O)Nc2ccc(OC)cc2)cn1	none
CCOC(=O)c1ccc(CNCc2ccc(C)cc2)cc1	L major viab 79
Cc1noc(C)c1C(=O)OC(C)C(=O)Nc1ccc(S(=O)(=O)NC(C)C)cc1 (configuration not stated)	none
Cc1cc(C(=O)CCl)c(C)n1-c1ccon1	L major viab 97
CCCN(CCC)S(=O)(=O)c1ccc(C(=O)Nc2nnc(-c3cc(OC)cc(OC)c3)o2)cc1	L major viab 100.1
Cc1cc(-c2ccccc2)nc(-c2ccccc2)c1C	WT yeast gro inh 78
Fc1ccc(COc2ccccc2CNCc2ccncc2)cc1	L major viab 98
CCN(CC)CC(=O)N1c2ccccc2Sc2ccc(Cl)cc21	none
COc1ccc(/C=C/C(=O)c2cc(Br)ccc2OC(=O)c2ccco2)cc1OC	L major viab 79, WT yeast gro inh 65
CCC(=O)NC(=S)NNC(=O)c1ccc(NC(=O)c2ccccc2)cc1	L major viab 99
CCn1c(C)nc2cc(C(=O)N/N=C/c3ccc(O)c(O)c3O)ccc21	none
COc1cccc(C(=O)Nc2cccc(C(=O)NCC(C)C)c2)c1	L major viab 64
O=C(c1cc2nc(-c3ccco3)cc(C(F)(F)F)n2n1)N1CCN(Cc2ccccc2)CC1	none (no result: WT yeast gro inh)
CCOc1cccc(-c2nn(-c3ccccc3)cc2/C=C(/C#N)C(=O)NCCCn2ccnc2)c1	L major viab 100, WT yeast gro inh 60
Cc1cc(C(=O)COC(=O)c2ccc(N)c([N+](=O)[O-])c2)c(C)n1-c1ccc2c(c1)OCO2	L major viab 71
O=C(N/N=C/C1CC2CCC1C2)c1ccc2c(c1)OCO2 (configuration not stated)	none
Cc1cc(C)cc(NC(=O)C(Nc2ccccc2)c2ccccc2)c1 (configuration not stated)	none
